Calls of active or inactive are those of the source. No cut-off for these calls is given here.
Legend:
Homo sapiens [1] = species: Homo sapiens; assay: Selectivity ratio of Ki for recombinant human cathepsin S expressed in Escherichia coli to Ki for human erythrocytes calpain-1
Outline: (§1)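 Ki ratios from kinetic fluorescence assays. Cathepsins B (0.25 nM), L (1 nM), K (3 nM) and S (0.5 nM) in MES buffer at pH 6.0. All at room temperature; Ki by Cheng-Prusoff.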

Homo sapiens [2] = species: Homo sapiens; assay: Selectivity ratio of Ki for recombinant human procathepsin K expressed in Escherichia coli to Ki for human erythrocytes calpain-1; outline: as §1
[3] = Selectivity ratio of Ki for human liver cathepsin B to Ki for human erythrocytes calpain-1
[4] = Selectivity ratio of Ki for human liver cathepsin L to Ki for human erythrocytes calpain-1
[5] = Thiol reactivity using recombinant human full length 13C-labeled La antigen (100 to 324 residues) expressed in Escherichia coli BL21(DE3) by ALARM NMR
[6] = molecular target: T1, Calpain-1 catalytic subunit (Homo sapiens) (UniProt P07384); assay: Inhibition of human erythrocytes calpain-1 using Suc-Leu-Tyr-AMC as substrate in presence of up to 10 mM glutathione by kinetic fluorescence assay
T1 sequence (whole entry): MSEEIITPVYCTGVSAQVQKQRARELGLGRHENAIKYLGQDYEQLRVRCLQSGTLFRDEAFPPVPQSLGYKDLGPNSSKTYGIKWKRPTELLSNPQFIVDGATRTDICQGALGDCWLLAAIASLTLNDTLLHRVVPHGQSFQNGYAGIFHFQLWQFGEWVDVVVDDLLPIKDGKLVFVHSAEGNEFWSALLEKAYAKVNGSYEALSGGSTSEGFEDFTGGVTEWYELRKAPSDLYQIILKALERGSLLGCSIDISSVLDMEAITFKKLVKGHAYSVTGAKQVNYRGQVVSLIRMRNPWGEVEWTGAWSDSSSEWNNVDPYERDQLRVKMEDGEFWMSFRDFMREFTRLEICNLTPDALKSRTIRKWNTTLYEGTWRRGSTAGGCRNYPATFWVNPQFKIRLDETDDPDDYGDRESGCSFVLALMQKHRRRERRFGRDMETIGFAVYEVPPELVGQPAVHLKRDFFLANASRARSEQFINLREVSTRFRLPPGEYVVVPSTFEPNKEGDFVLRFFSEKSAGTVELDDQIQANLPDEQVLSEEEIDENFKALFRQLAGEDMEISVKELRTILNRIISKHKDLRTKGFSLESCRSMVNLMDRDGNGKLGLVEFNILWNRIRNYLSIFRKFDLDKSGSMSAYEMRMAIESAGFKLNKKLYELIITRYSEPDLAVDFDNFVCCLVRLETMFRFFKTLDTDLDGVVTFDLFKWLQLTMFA

[7] = molecular target: T2, Calpain-1 catalytic subunit (Homo sapiens, UniProt P07384); assay: Inhibition of human erythrocytes calpain-1 using Suc-Leu-Tyr-AMC as substrate by kinetic fluorescence assay
T2 sequence (P07384 whole entry): T1 sequence (whole entry)

CN1CCC(c2ccn(-c3ncccc3C(=O)NC(Cc3ccccc3)C(=O)C(N)=O)n2)CC1 (configuration not stated)
Ratio Ki (Homo sapiens [1]): 89 | Ratio Ki (Homo sapiens [2]): 1 | Ratio Ki [3]: 2 | Ratio Ki [4]: 2 | Thiol reactivity [5]: Metabolite not detected | inhibition [6]: Active | Ki ([7]; read-out: Ki): 146 nM

COc1ccc(-c2ccn(-c3ncccc3C(=O)NC(Cc3ccccc3)C(=O)C(N)=O)n2)cc1 (configuration not stated)
Ratio Ki (Homo sapiens [1]): > 500 | Ratio Ki (Homo sapiens [2]): 17 | Ratio Ki [3]: 11 | Ratio Ki [4]: 81 | Thiol reactivity [5]: Metabolite not detected | inhibition [6]: Active | Ki ([7]; read-out: Ki): 83 nM

NC(=O)C(=O)C(Cc1ccccc1)NC(=O)c1cccnc1-n1ccc(-c2ccc(CN3CCOCC3)cc2)n1 (configuration not stated)
Ratio Ki (Homo sapiens [1]): 240 | Ratio Ki (Homo sapiens [2]): < 1 | Ratio Ki [3]: <1 | Ratio Ki [4]: 5 | Thiol reactivity [5]: Metabolite not detected | inhibition [6]: Active | Ki ([7]; read-out: Ki): 41 nM

NC(=O)C(=O)C(Cc1ccccc1)NC(=O)c1cccnc1-n1cc2c(n1)CCCC2 (configuration not stated)
Ratio Ki (Homo sapiens [1]): 10 | Ratio Ki (Homo sapiens [2]): 2 | Ratio Ki [3]: 2 | Ratio Ki [4]: 45 | Thiol reactivity [5]: Metabolite not detected | inhibition [6]: Active | Ki ([7]; read-out: Ki): 101 nM

NC(=O)C(=O)C(Cc1ccccc1)NC(=O)c1cccnc1-n1ccc(Cc2ccccc2)n1 (configuration not stated)
Ratio Ki (Homo sapiens [1]): 75 | Ratio Ki (Homo sapiens [2]): 9 | Ratio Ki [3]: 9 | Ratio Ki [4]: 50 | Thiol reactivity [5]: Metabolite not detected | inhibition [6]: Active | Ki ([7]; read-out: Ki): 38 nM

NC(=O)C(=O)C(Cc1ccccc1)NC(=O)c1cccnc1-n1ccc(-c2ccc(C(F)(F)F)cc2)n1 (configuration not stated)
Ratio Ki (Homo sapiens [1]): 87 | Ratio Ki (Homo sapiens [2]): 22 | Ratio Ki [3]: 11 | Ratio Ki [4]: 210 | Thiol reactivity [5]: Metabolite not detected | inhibition [6]: Active | Ki ([7]; read-out: Ki): 72 nM

CCCCC(NC(=O)c1cccnc1-c1csc(-c2ccccc2)n1)C(=O)C(N)=O (configuration not stated)
Ratio Ki (Homo sapiens [1]): 27 | Ratio Ki (Homo sapiens [2]): 1 | Ratio Ki [3]: 2 | Ratio Ki [4]: 13 | Thiol reactivity [5]: Metabolite not detected | inhibition [6]: Active | Ki ([7]; read-out: Ki): 122 nM

NC(=O)C(=O)C(Cc1ccccc1)NC(=O)c1cccnc1-n1ccc(C2CCCCC2)n1 (configuration not stated)
Ratio Ki (Homo sapiens [1]): 92 | Ratio Ki (Homo sapiens [2]): 10 | Ratio Ki [3]: 9 | Ratio Ki [4]: 33 | Thiol reactivity [5]: Metabolite not detected | inhibition [6]: Active | Ki ([7]; read-out: Ki): 56 nM

NC(=O)C(=O)[C@H](Cc1ccccc1)NC(=O)c1cccnc1-n1ccc(-c2ccccc2)n1
Ki ([7]; read-out: Ki(app)): 10 nM

NC(=O)C(=O)C(Cc1ccccc1)NC(=O)c1cccnc1-n1ccc(-c2ccc(Cl)cc2)n1 (configuration not stated)
Ratio Ki (Homo sapiens [1]): > 300 | Ratio Ki (Homo sapiens [2]): 9 | Ratio Ki [3]: 6 | Ratio Ki [4]: 89 | Thiol reactivity [5]: Metabolite not detected | inhibition [6]: Active | Ki ([7]; read-out: Ki): 88 nM

NC(=O)C(=O)C(Cc1ccccc1)NC(=O)c1cccnc1-n1cccn1 (configuration not stated)
Ratio Ki (Homo sapiens [1]): 21 | Ratio Ki (Homo sapiens [2]): 3 | Ratio Ki [3]: 1 | Ratio Ki [4]: 20 | Thiol reactivity [5]: Metabolite not detected | inhibition [6]: Active | Ki ([7]; read-out: Ki): 164 nM

NC(=O)C(=O)C(Cc1ccccc1)NC(=O)c1cccnc1-c1coc(-c2ccccc2)n1 (configuration not stated)
Ratio Ki (Homo sapiens [1]): 127 | Ratio Ki (Homo sapiens [2]): 20 | Ratio Ki [3]: 11 | Ratio Ki [4]: 29 | Thiol reactivity [5]: Metabolite not detected | inhibition [6]: Active | Ki ([7]; read-out: Ki): 177 nM

NC(=O)C(=O)C(Cc1ccccc1)NC(=O)c1cccnc1-n1ccc(C2CCOCC2)n1 (configuration not stated)
Ratio Ki (Homo sapiens [1]): 147 | Ratio Ki (Homo sapiens [2]): 13 | Ratio Ki [3]: 14 | Ratio Ki [4]: 56 | Thiol reactivity [5]: Metabolite not detected | inhibition [6]: Active | Ki ([7]; read-out: Ki): 48 nM

CCCCC(NC(=O)c1cccnc1-n1cc(-c2ccccc2)cn1)C(=O)C(N)=O (configuration not stated)
Ratio Ki (Homo sapiens [1]): 2 | Ratio Ki (Homo sapiens [2]): < 1 | Ratio Ki [3]: <1 | Ratio Ki [4]: 4 | Thiol reactivity [5]: Metabolite not detected | inhibition [6]: Active | Ki ([7]; read-out: Ki): 20 nM

CCCCC(NC(=O)c1cccnc1-n1cnc(-c2ccccc2)c1)C(=O)C(N)=O (configuration not stated)
Ratio Ki (Homo sapiens [1]): 22 | Ratio Ki (Homo sapiens [2]): < 1 | Ratio Ki [3]: <1 | Ratio Ki [4]: 22 | Thiol reactivity [5]: Metabolite not detected | inhibition [6]: Active | Ki ([7]; read-out: Ki): 38 nM

NC(=O)C(=O)C(Cc1ccccc1)NC(=O)c1cccnc1-n1ccc(C2CC2)n1 (configuration not stated)
Ratio Ki (Homo sapiens [1]): 50 | Ratio Ki (Homo sapiens [2]): 7 | Ratio Ki [3]: 4 | Ratio Ki [4]: 34 | Thiol reactivity [5]: Metabolite not detected | inhibition [6]: Active | Ki ([7]; read-out: Ki): 94 nM

CC(C)(C)c1ccn(-c2ncccc2C(=O)NC(Cc2ccccc2)C(=O)C(N)=O)n1 (configuration not stated)
Ratio Ki (Homo sapiens [1]): 56 | Ratio Ki (Homo sapiens [2]): 24 | Ratio Ki [3]: 16 | Ratio Ki [4]: 10 | Thiol reactivity [5]: Metabolite not detected | inhibition [6]: Active | Ki ([7]; read-out: Ki): 81 nM

NC(=O)C(=O)C(Cc1ccccc1)NC(=O)c1cccnc1-c1nc(-c2ccccc2)cs1 (configuration not stated)
Ratio Ki (Homo sapiens [1]): 105 | Ratio Ki (Homo sapiens [2]): 11 | Ratio Ki [3]: 10 | Ratio Ki [4]: 37 | Thiol reactivity [5]: Metabolite not detected | inhibition [6]: Active | Ki ([7]; read-out: Ki): 234 nM

NC(=O)C(=O)C(Cc1ccccc1)NC(=O)c1ccccc1-n1ccc(-c2ccccc2)n1 (configuration not stated)
Ratio Ki (Homo sapiens [1]): 82 | Ratio Ki (Homo sapiens [2]): 1 | Ratio Ki [3]: 7 | Ratio Ki [4]: 38 | Thiol reactivity [5]: Metabolite not detected | inhibition [6]: Active | Ki ([7]; read-out: Ki): 43 nM

NC(=O)C(=O)C(Cc1ccccc1)NC(=O)c1cccnc1-c1csc(-c2ccccc2)n1 (configuration not stated)
Ratio Ki (Homo sapiens [1]): 310 | Ratio Ki (Homo sapiens [2]): 11 | Ratio Ki [3]: 39 | Ratio Ki [4]: 139 | Thiol reactivity [5]: Metabolite not detected | inhibition [6]: Active | Ki ([7]; read-out: Ki): 38 nM

CCCCC(NC(=O)c1cccnc1-n1ccc(-c2ccccc2)n1)C(=O)C(N)=O (configuration not stated)
Ratio Ki (Homo sapiens [1]): 61 | Ratio Ki (Homo sapiens [2]): 2 | Ratio Ki [3]: 1 | Ratio Ki [4]: 25 | Thiol reactivity [5]: Metabolite not detected | inhibition [6]: Active | Ki ([7]; read-out: Ki): 32 nM

NC(=O)C(=O)C(Cc1ccccc1)NC(=O)c1cccnc1-n1cnc(-c2ccccc2)c1 (configuration not stated)
Ratio Ki (Homo sapiens [1]): 54 | Ratio Ki (Homo sapiens [2]): < 1 | Ratio Ki [3]: <1 | Ratio Ki [4]: 23 | Thiol reactivity [5]: Metabolite not detected | inhibition [6]: Active | Ki ([7]; read-out: Ki): 45 nM

NC(=O)C(=O)C(Cc1ccccc1)NC(=O)c1cccnc1-n1cc(-c2ccccc2)cn1 (configuration not stated)
Ratio Ki (Homo sapiens [1]): 14 | Ratio Ki (Homo sapiens [2]): 1 | Ratio Ki [3]: <1 | Ratio Ki [4]: 12 | Thiol reactivity [5]: Metabolite not detected | inhibition [6]: Active | Ki ([7]; read-out: Ki): 21 nM

NC(=O)C(=O)C(Cc1ccccc1)NC(=O)c1ccccc1-c1csc(-c2ccccc2)n1 (configuration not stated)
Ratio Ki (Homo sapiens [1]): 186 | Ratio Ki (Homo sapiens [2]): < 1 | Ratio Ki [3]: 23 | Ratio Ki [4]: 116 | Thiol reactivity [5]: Metabolite not detected | inhibition [6]: Active | Ki ([7]; read-out: Ki): 82 nM

From ChEMBL document CHEMBL4038338 (J Med Chem, 2017)
